Reference: ChEMBL document CHEMBL4261538, “Synthesis and molecular docking studies of xanthone attached amino acids as potential antimicrobial and anti-inflammatory agents” (Medchemcomm, 2017)

Tests used:
Erythrocyte = test: Anti-inflammatory activity in human RBC assessed as inhibition of hypotonic solution-induced hemolysis after 10 mins by spectrophotometric method; format: functional, cell-based
Summary of the method: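 Human blood (heparinized) washed with 0.9% saline, packed cells made into a 40% v/v stock in isotonic phosphate buffer (154 mM NaCl, 10 mM sodium phosphate, pH 7.4). Stock RBC mixed with hypotonic buffer (50 mM NaCl, 10 mM phosphate, pH 7.4) plus sample at 20–100 µg mL⁻¹.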

Fusarium oxysporum [1] = test: Antifungal activity against Fusarium oxysporum at 100 ug/ml incubated for 48 hrs by agar well diffusion method; format: functional; conditions: read-out: DIZ
Summary of the method: (§1)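 Compounds dissolved in DMSO at 5 mg mL⁻¹ and 5–20 µL added to 6 mm wells, giving 25, 50, 75, 100 µg per well. Bavistin was the positive control and DMSO the negative control. Plates incubated at 28 °C for 48 h, then inhibition zone diameter (mm) measured. Values are means of three determinations.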

Aspergillus niger [2] = test: Antifungal activity against Aspergillus niger at 25 ug/ml incubated for 48 hrs by agar well diffusion method; format: functional; conditions: read-out: DIZ; summary of the method: as §1
Aspergillus niger [3] = test: Antifungal activity against Aspergillus niger at 50 ug/ml incubated for 48 hrs by agar well diffusion method; format: functional; conditions: read-out: DIZ; summary of the method: as §1
Aspergillus niger [4] = test: Antifungal activity against Aspergillus niger at 75 ug/ml incubated for 48 hrs by agar well diffusion method; format: functional; conditions: read-out: DIZ; summary of the method: as §1
Fusarium oxysporum [5] = test: Antifungal activity against Fusarium oxysporum at 50 ug/ml incubated for 48 hrs by agar well diffusion method; format: functional; conditions: read-out: DIZ; summary of the method: as §1
Candida albicans [6] = test: Antifungal activity against Candida albicans at 100 ug/ml incubated for 48 hrs by agar well diffusion method; format: functional; conditions: read-out: DIZ; summary of the method: as §1
Klebsiella pneumoniae [7] = test: Antibacterial activity against Klebsiella pneumoniae at 100 ug/ml incubated for 24 hrs by agar well diffusion method; format: functional; conditions: read-out: DIZ
Summary of the method: (§2)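 Bacteria grown in nutrient broth at 37 °C for 24 h, then subcultured at room temperature. Compounds dissolved in DMSO at 5 mg mL⁻¹ and 5–20 µL added to 6 mm wells, giving 25, 50, 75, 100 µg per well. Gentamicin was the positive control and DMSO the negative control. Plates held at 37 °C for 24 h, then inhibition zone diameter (mm) measured. Values are means of three determinations.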

Escherichia coli [8] = test: Antibacterial activity against Escherichia coli at 50 ug/ml incubated for 24 hrs by agar well diffusion method; format: functional; conditions: read-out: DIZ; summary of the method: as §2
Staphylococcus aureus [9] = test: Antibacterial activity against Staphylococcus aureus at 75 ug/ml incubated for 24 hrs by agar well diffusion method; format: functional; conditions: read-out: DIZ; summary of the method: as §2
Bacillus subtilis [10] = test: Antibacterial activity against Bacillus subtilis at 50 ug/ml incubated for 24 hrs by agar well diffusion method; format: functional; conditions: read-out: DIZ; summary of the method: as §2
Klebsiella pneumoniae [11] = test: Antibacterial activity against Klebsiella pneumoniae at 25 ug/ml incubated for 24 hrs by agar well diffusion method; format: functional; conditions: read-out: DIZ; summary of the method: as §2
Klebsiella pneumoniae [12] = test: Antibacterial activity against Klebsiella pneumoniae at 50 ug/ml incubated for 24 hrs by agar well diffusion method; format: functional; conditions: read-out: DIZ; summary of the method: as §2
Bacillus subtilis [13] = test: Antibacterial activity against Bacillus subtilis at 75 ug/ml incubated for 24 hrs by agar well diffusion method; format: functional; conditions: read-out: DIZ; summary of the method: as §2
Candida albicans [14] = test: Antifungal activity against Candida albicans at 75 ug/ml incubated for 48 hrs by agar well diffusion method; format: functional; conditions: read-out: DIZ; summary of the method: as §1
Escherichia coli [15] = test: Antibacterial activity against Escherichia coli at 25 ug/ml incubated for 24 hrs by agar well diffusion method; format: functional; conditions: read-out: DIZ; summary of the method: as §2
Staphylococcus aureus [16] = test: Antibacterial activity against Staphylococcus aureus at 100 ug/ml incubated for 24 hrs by agar well diffusion method; format: functional; conditions: read-out: DIZ; summary of the method: as §2
Aspergillus niger [17] = test: Antifungal activity against Aspergillus niger at 100 ug/ml incubated for 48 hrs by agar well diffusion method; format: functional; conditions: read-out: DIZ; summary of the method: as §1
Klebsiella pneumoniae [18] = test: Antibacterial activity against Klebsiella pneumoniae at 75 ug/ml incubated for 24 hrs by agar well diffusion method; format: functional; conditions: read-out: DIZ; summary of the method: as §2
Escherichia coli [19] = test: Antibacterial activity against Escherichia coli at 75 ug/ml incubated for 24 hrs by agar well diffusion method; format: functional; conditions: read-out: DIZ; summary of the method: as §2
Bacillus subtilis [20] = test: Antibacterial activity against Bacillus subtilis at 100 ug/ml incubated for 24 hrs by agar well diffusion method; format: functional; conditions: read-out: DIZ; summary of the method: as §2
Fusarium oxysporum [21] = test: Antifungal activity against Fusarium oxysporum at 75 ug/ml incubated for 48 hrs by agar well diffusion method; format: functional; conditions: read-out: DIZ; summary of the method: as §1
Fusarium oxysporum [22] = test: Antifungal activity against Fusarium oxysporum at 25 ug/ml incubated for 48 hrs by agar well diffusion method; format: functional; conditions: read-out: DIZ; summary of the method: as §1
Escherichia coli [23] = test: Antibacterial activity against Escherichia coli at 100 ug/ml incubated for 24 hrs by agar well diffusion method; format: functional; conditions: read-out: DIZ; summary of the method: as §2
Staphylococcus aureus [24] = test: Antibacterial activity against Staphylococcus aureus at 50 ug/ml incubated for 24 hrs by agar well diffusion method; format: functional; conditions: read-out: DIZ; summary of the method: as §2
Staphylococcus aureus [25] = test: Antibacterial activity against Staphylococcus aureus at 25 ug/ml incubated for 24 hrs by agar well diffusion method; format: functional; conditions: read-out: DIZ; summary of the method: as §2
Candida albicans [26] = test: Antifungal activity against Candida albicans at 25 ug/ml incubated for 48 hrs by agar well diffusion method; format: functional; conditions: read-out: DIZ; summary of the method: as §1
Bacillus subtilis [27] = test: Antibacterial activity against Bacillus subtilis at 25 ug/ml incubated for 24 hrs by agar well diffusion method; format: functional; conditions: read-out: DIZ; summary of the method: as §2
Candida albicans [28] = test: Antifungal activity against Candida albicans at 50 ug/ml incubated for 48 hrs by agar well diffusion method; format: functional; conditions: read-out: DIZ; summary of the method: as §1

Row | SMILES | IC50 (Erythrocyte) [µg/mL] | zone of inhibition at 100 µg/mL (Fusarium oxysporum [1]) [mm] | zone of inhibition at 25 µg/mL (Aspergillus niger [2]) [mm] | zone of inhibition at 50 µg/mL (Aspergillus niger [3]) [mm] | zone of inhibition at 75 µg/mL (Aspergillus niger [4]) [mm] | zone of inhibition at 50 µg/mL (Fusarium oxysporum [5]) [mm] | zone of inhibition at 100 µg/mL (Candida albicans [6]) [mm] | zone of inhibition at 100 µg/mL (Klebsiella pneumoniae [7]) [mm] | zone of inhibition at 50 µg/mL (Escherichia coli [8]) [mm] | zone of inhibition at 75 µg/mL (Staphylococcus aureus [9]) [mm] | zone of inhibition at 50 µg/mL (Bacillus subtilis [10]) [mm] | zone of inhibition at 25 µg/mL (Klebsiella pneumoniae [11]) [mm] | zone of inhibition at 50 µg/mL (Klebsiella pneumoniae [12]) [mm] | zone of inhibition at 75 µg/mL (Bacillus subtilis [13]) [mm] | zone of inhibition at 75 µg/mL (Candida albicans [14]) [mm] | zone of inhibition at 25 µg/mL (Escherichia coli [15]) [mm] | zone of inhibition at 100 µg/mL (Staphylococcus aureus [16]) [mm] | zone of inhibition at 100 µg/mL (Aspergillus niger [17]) [mm] | zone of inhibition at 75 µg/mL (Klebsiella pneumoniae [18]) [mm] | zone of inhibition at 75 µg/mL (Escherichia coli [19]) [mm] | other results
1 | CC(C)[C@H](N)C(=O)Oc1ccc2c(=O)c3ccccc3oc2c1.Cl | 82 | 21 | 9 | 12 | 17 | 15 | 19 | 27 | 15 | 21 | 15 | 16 | 12 | 20 | 16 | 11 | 24 | 21 | 21 | 19 | zone of inhibition at 100 µg/mL (Bacillus subtilis [20]): 24 mm; zone of inhibition at 75 µg/mL (Fusarium oxysporum [21]): 19 mm; zone of inhibition at 25 µg/mL (Fusarium oxysporum [22]): 10 mm; zone of inhibition at 100 µg/mL (Escherichia coli [23]): 23 mm; zone of inhibition at 50 µg/mL (Staphylococcus aureus [24]): 17 mm; zone of inhibition at 25 µg/mL (Staphylococcus aureus [25]): 14 mm; zone of inhibition at 25 µg/mL (Candida albicans [26]): 8 mm; zone of inhibition at 25 µg/mL (Bacillus subtilis [27]): 10 mm; zone of inhibition at 50 µg/mL (Candida albicans [28]): 11 mm
2 | CSCC[C@H](N)C(=O)Oc1ccc2c(=O)c3ccccc3oc2c1.Cl | 34 | 22 | 11 | 18 | 21 | 17 | 23 | 33 | 21 | 22 | 20 | 17 | 24 | 25 | 21 | 17 | 28 | 24 | 29 | 25 | zone of inhibition at 100 µg/mL (Bacillus subtilis [20]): 31 mm; zone of inhibition at 75 µg/mL (Fusarium oxysporum [21]): 19 mm; zone of inhibition at 25 µg/mL (Fusarium oxysporum [22]): 13 mm; zone of inhibition at 100 µg/mL (Escherichia coli [23]): 29 mm; zone of inhibition at 50 µg/mL (Staphylococcus aureus [24]): 19 mm; zone of inhibition at 25 µg/mL (Staphylococcus aureus [25]): 17 mm; zone of inhibition at 25 µg/mL (Candida albicans [26]): 12 mm; zone of inhibition at 25 µg/mL (Bacillus subtilis [27]): 15 mm; zone of inhibition at 50 µg/mL (Candida albicans [28]): 17 mm
